# Experiments:
# [1] = biological target: T1, hOCT1 (Homo sapiens, UniProt O15245); test: Uptake of aconitum alkaloids in hOCT1-transfected cells vs mock; type: in vitro ADME; conditions: 10 μm, 5 min
# T1 sequence (O15245 1-554): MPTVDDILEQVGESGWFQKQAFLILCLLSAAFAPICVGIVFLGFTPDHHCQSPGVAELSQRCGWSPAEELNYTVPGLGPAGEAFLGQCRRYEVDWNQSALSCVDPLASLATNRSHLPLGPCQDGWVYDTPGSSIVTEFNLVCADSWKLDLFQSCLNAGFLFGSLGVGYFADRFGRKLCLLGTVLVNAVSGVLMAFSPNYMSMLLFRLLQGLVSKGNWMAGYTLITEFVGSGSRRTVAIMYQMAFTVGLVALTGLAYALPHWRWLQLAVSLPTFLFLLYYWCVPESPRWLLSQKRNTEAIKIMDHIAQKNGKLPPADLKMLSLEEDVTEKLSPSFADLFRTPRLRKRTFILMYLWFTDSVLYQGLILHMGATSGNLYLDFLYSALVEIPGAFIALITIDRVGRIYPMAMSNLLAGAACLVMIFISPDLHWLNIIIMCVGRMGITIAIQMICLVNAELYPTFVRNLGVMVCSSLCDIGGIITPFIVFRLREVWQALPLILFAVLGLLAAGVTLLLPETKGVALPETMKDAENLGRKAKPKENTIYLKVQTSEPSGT
# [2] = biological target: T2, hOATP2B1 (Homo sapiens, UniProt O94956); type: in vitro ADME; conditions: for inhibition of hOATP2B1: screening at 100 μm
# T2 sequence (O94956 1-709): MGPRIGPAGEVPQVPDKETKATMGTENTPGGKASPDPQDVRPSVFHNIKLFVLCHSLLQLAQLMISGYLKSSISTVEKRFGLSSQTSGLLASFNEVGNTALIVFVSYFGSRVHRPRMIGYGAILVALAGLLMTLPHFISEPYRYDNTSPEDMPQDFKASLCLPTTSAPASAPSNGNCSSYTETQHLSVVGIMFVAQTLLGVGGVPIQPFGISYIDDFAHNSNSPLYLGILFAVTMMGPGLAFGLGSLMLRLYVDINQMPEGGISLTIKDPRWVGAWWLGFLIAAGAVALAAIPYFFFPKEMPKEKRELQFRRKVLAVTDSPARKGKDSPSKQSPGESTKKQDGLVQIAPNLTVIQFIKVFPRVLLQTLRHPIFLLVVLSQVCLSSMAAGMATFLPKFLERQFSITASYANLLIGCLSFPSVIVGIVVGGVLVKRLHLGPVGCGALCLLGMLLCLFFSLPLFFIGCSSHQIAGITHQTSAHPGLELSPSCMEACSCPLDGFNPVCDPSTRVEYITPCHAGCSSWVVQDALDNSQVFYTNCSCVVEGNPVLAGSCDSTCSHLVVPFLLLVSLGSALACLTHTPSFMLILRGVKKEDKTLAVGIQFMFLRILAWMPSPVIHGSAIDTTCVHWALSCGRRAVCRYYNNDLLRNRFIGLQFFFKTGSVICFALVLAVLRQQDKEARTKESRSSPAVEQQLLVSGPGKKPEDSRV
# Procedure, shortened: (§1)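 Transfected and mock cells were incubated 2 min at 37 °C with 200 nmol L−1 3H-ES plus test compound. The screen used a single 100 μmol L−1 concentration with reference inhibitors as positive controls, giving an inhibition rate (n = 3, mean ± sd). […] DMSO was <0.2%. Cells were stopped with cold DPBS, rinsed three times, lysed in 0.1 mol L−1 NaOH and counted by scintillation (dpm).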
# [3] = biological target: T3, hOCT2 (Homo sapiens, UniProt O15244); test: Inhibition of 14C-TEA uptake in hOCT2-transfected cells by liquorice ingredients; type: in vitro ADME; conditions: for inhibitory rate on hOCT2: 100 μm, 5 μmol L^−1 14C-TEA, 5 min
# T3 sequence (O15244 1-555): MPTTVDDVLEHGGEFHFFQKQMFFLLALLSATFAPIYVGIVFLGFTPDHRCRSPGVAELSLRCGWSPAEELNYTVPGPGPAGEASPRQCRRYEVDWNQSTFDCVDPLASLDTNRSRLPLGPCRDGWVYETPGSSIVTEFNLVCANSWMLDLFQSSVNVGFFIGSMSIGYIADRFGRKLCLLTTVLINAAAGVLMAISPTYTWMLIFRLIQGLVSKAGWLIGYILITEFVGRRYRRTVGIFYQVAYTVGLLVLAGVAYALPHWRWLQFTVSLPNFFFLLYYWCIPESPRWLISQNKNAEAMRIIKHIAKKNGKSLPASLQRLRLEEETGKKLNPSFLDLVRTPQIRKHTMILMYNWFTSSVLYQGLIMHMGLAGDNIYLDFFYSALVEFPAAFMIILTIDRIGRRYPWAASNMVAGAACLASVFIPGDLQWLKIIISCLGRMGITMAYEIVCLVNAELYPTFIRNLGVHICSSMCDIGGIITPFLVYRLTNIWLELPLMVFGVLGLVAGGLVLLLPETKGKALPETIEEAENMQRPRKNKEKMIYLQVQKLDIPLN
# [4] = biological target: T4, hOAT3 (Homo sapiens, UniProt Q8TCC7); test: Inhibition of 3H-ES uptake in hOAT3-transfected cells by liquorice ingredients; type: in vitro ADME
# T4 sequence (Q8TCC7 1-542): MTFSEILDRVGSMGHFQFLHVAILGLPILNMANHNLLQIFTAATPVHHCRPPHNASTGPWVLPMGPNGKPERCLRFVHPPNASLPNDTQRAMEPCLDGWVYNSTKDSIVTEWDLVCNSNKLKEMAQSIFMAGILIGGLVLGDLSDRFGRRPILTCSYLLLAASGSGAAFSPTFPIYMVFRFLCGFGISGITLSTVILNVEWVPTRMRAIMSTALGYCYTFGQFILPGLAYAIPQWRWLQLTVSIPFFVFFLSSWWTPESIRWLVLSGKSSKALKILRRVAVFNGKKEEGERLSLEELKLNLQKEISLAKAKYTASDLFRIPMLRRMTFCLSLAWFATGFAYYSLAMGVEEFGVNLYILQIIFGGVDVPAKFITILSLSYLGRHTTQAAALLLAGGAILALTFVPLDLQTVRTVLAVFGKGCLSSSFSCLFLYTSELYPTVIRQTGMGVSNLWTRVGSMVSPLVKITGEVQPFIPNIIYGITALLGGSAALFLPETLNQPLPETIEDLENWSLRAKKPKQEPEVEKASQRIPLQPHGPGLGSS
# Procedure, shortened: as §1
# [5] = biological target: T5, hOATP1B1 (Homo sapiens, UniProt Q9Y6L6); type: in vitro ADME; conditions: screening at 100 μm
# T5 sequence (Q9Y6L6 1-691): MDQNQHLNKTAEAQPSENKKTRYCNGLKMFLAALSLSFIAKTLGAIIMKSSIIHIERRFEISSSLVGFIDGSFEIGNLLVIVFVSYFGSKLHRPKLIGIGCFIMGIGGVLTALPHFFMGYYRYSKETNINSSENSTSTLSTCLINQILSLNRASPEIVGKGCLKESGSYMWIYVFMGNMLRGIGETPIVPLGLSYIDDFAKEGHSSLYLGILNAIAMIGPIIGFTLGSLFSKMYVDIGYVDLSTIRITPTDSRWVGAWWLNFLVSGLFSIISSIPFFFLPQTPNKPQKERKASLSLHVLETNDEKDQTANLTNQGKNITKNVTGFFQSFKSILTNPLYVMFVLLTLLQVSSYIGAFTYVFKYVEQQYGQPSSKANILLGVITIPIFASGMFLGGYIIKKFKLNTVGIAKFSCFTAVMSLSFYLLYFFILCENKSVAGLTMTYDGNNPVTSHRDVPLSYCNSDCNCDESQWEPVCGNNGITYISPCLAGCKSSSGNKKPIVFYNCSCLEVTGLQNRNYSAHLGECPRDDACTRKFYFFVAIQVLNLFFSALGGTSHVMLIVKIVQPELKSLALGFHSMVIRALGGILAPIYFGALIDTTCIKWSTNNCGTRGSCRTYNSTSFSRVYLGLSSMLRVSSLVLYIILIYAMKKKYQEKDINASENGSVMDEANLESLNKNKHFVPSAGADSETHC
# [6] = biological target: T6, hOATP1B3 (Homo sapiens, UniProt Q9NPD5); type: in vitro ADME; conditions: screening at 100 μm
# T6 sequence (Q9NPD5 1-702): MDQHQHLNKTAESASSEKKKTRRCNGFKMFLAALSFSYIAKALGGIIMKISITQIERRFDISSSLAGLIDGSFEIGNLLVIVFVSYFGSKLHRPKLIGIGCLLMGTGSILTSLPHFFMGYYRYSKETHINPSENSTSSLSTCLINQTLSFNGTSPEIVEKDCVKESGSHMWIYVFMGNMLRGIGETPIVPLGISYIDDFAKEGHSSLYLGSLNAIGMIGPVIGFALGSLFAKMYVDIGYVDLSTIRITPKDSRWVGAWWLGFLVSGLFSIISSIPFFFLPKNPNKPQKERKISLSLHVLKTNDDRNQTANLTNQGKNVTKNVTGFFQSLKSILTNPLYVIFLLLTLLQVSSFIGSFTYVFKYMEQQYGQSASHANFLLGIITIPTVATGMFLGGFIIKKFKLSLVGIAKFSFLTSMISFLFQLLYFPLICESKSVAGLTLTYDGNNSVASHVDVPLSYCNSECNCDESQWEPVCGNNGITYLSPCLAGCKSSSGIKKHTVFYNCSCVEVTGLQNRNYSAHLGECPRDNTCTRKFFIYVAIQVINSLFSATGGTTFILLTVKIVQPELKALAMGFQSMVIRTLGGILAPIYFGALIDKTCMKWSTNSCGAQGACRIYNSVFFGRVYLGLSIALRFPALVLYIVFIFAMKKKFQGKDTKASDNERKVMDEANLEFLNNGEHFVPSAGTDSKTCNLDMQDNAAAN
# [7] = biological target: T5, hOATP1B1; test: Uptake of aconitum alkaloids in hOATP1B1-transfected HEK293 cells vs mock; type: in vitro ADME; conditions: 10 μm, 2 min
# Procedure, shortened: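 HEK293-hOATP1B1 and mock cells were grown in DMEM with 10% FBS, seeded at 2 × 10^5/well and cultured 48 h. They were rinsed, preincubated 10 min at 37 °C in DPBS pH 7.4, then exposed to the alkaloid for 2 min at 37 °C. After three ice-cold DPBS rinses and methanol lysis, supernatants were measured by UPLC-MS/MS (positive MRM, sinomenine internal standard). Results were normalised to BCA protein; n = 3, t-test versus mock.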
# [8] = biological target: T6, hOATP1B3; test: Uptake of aconitum alkaloids in hOATP1B3-transfected HEK293 cells vs mock; type: in vitro ADME; conditions: 10 μm, 2 min, HEK293-hOATP1B3 vs mock
# [9] = type: in vivo, Sprague-Dawley (SD) rats; conditions: pretreatment with the named substance, rats
smiles,measurement,setting,value
CCN1C[C@]2(COC)[C@H](O)C[C@H](OC)[C@@]34[C@@H]5C[C@@]6(O)[C@H](OC(=O)c7ccccc7)[C@@H]5[C@@](O)([C@@H]([C@H](OC)[C@H]23)[C@@H]14)[C@@H](O)[C@@H]6OC [benzoylaconitine],"concentration in HEK293–hOCT1, fold higher than control",[1],~2.3 fold
COC[C@@]12CC[C@H](OC)[C@]34C([C@H]([C@H](OC)[C@H]13)[C@]1(O)[C@H]3[C@@H](OC(=O)c5ccccc5)[C@](O)(C[C@H]34)[C@@H](OC)[C@@H]1O)N(C)C2 [benzoylhypaconitine],"concentration in HEK293–hOCT1, fold higher than control",[1],~3.7 fold
COC[C@]12CN(C)C3[C@@H]4[C@H](OC)[C@H]1[C@@]3([C@@H](OC)C[C@H]2O)[C@@H]1C[C@@]2(O)[C@H](OC(=O)c3ccccc3)[C@@H]1[C@]4(O)[C@@H](O)[C@@H]2OC [benzoylmesaconitine],"concentration in HEK293–hOCT1, fold higher than control",[1],~2.2 fold
CC1(C)[C@@H](O)CC[C@]2(C)[C@H]3C(=O)C=C4[C@@H]5C[C@@](C)(C(=O)O)CC[C@]5(C)CC[C@@]4(C)[C@]3(C)CC[C@@H]12 [glycyrrhetinic acid],IC50,[2],1070 nM
same,inhibition of hOATP2B1,[2],strong inhibitors
same,IC50,[3],7410 nM
same,inhibitory rate on hOCT2,[3],80.17%
same,IC50,[4],1830 nM
COC[C@@]12CC[C@H](OC)[C@]34C(C([C@H](OC)[C@H]13)[C@]1(OC(C)=O)[C@H]3[C@@H](OC(=O)c5ccccc5)[C@](O)(C[C@H]34)[C@@H](OC)[C@@H]1O)N(C)C2 [hypaconitine],"concentration in HEK293–hOCT1, fold higher than control",[1],~3.3 fold
O=C(/C=C/c1ccc(O)cc1)c1ccc(O)cc1O [isoliquiritigenin],IC50,[3],31400 nM
same,IC50,[4],2180 nM
O=C(/C=C/c1ccc(O[C@@H]2O[C@H](CO)[C@@H](O)[C@H](O)[C@H]2O)cc1)c1ccc(O)cc1O [isoliquiritin],inhibition of hOATP1B1,[5],strong inhibitors
same,inhibition of hOATP1B3,[6],strong inhibitors
same,inhibition of hOATP2B1,[2],strong inhibitors
same,inhibitory rate on hOCT2,[3],71.9%
COC[C@]12CN(C)[C@@H]3[C@@H]4[C@H](OC)[C@H]1[C@@]3([C@@H](OC)C[C@H]2O)[C@@H]1C[C@@]2(O)[C@H](OC(=O)c3ccccc3)[C@@H]1[C@]4(OC(C)=O)[C@@H](O)[C@@H]2OC [mesaconitine],"concentration in hOATP1B1-transfected cells, fold of HEK293 mock cells",[7],approximately 2.7 fold
same,"concentration in hOATP1B3-transfected cells, fold of HEK293 mock cells",[8],~3.4 fold
same,"concentration in HEK293–hOCT1, fold higher than control",[1],roughly 1.9 fold
"C=C[C@H]1C[N@@]2CC[C@H]1C[C@@H]2[C@@H](O)c1ccnc2ccc(OC)cc12 [quinidine, reference compound]",Tmax of aconitine in the liver,[9],postponed

# Reference: PMC9064382 (RSC Advances, 2019)
